From ChEMBL document CHEMBL4308847, “Discovery, Structure-Activity Relationship, and Biological Characterization of a Novel Series of 6-((1 H-Pyrazolo[4,3- b]pyridin-3-yl)amino)-benzo[ d]isothiazole-3-carboxamides as Positive Allosteric Modulators of the Metabotropic Glutamate Receptor 4 (mGlu4)” (J Med Chem, 2018)
Each block holds one compound with its values, some of them ahead of it. Active and inactive are the calls of the source. No cut-off for these calls is given here.

Columns and labels:
[1] = target: T1, Metabotropic glutamate receptor 4 (Homo sapiens, UniProt Q14833); assay: (§1) Positive allosteric modulation of human mGlu4 receptor expressed in CHO cells co-expressing Gqi5 assessed as increase in glutamate-induced calcium mobilization preincubated for 142 secs followed by EC20 glutamate addition and subsequent EC80 glutamate addition after 147 secs by Fluo-4-AM dye based fluorescence assay; assay type: functional, cell-based
How it was run: (§2)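 CHO cells expressing human mGlu4 and Gqi5, plated at 30,000 cells/well and grown overnight at 37 °C, 5% CO2. Cells were loaded with 1 μM Fluo-4 AM for 45 min at 37 °C in HBSS/20 mM HEPES/2.5 mM probenecid. Compounds were run as 10-point, 1:3 dilution series. After 142 s, EC20 glutamate was added; 147 s later, EC80 glutamate. Fluorescence was normalized to the maximal glutamate response. EC50 and %Glu Max were fitted by four-parameter logistic, with maximum normalized to PHCCC.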

[2] = target: T1, Metabotropic glutamate receptor 4; assay: as §1, with “measured” for “subsequent EC80 glutamate addition”, “assay relative to control” for “assay”; assay type: functional, cell-based; how it was run: as §2
[3] = target: T2, AhR (read out as CYP1A2 induction) (Homo sapiens, UniProt P35869); assay: Activation of AhR (unknown origin) assessed as CYP1A2 induction relative to control; assay type: ADME
T2 sequence (P35869 whole entry): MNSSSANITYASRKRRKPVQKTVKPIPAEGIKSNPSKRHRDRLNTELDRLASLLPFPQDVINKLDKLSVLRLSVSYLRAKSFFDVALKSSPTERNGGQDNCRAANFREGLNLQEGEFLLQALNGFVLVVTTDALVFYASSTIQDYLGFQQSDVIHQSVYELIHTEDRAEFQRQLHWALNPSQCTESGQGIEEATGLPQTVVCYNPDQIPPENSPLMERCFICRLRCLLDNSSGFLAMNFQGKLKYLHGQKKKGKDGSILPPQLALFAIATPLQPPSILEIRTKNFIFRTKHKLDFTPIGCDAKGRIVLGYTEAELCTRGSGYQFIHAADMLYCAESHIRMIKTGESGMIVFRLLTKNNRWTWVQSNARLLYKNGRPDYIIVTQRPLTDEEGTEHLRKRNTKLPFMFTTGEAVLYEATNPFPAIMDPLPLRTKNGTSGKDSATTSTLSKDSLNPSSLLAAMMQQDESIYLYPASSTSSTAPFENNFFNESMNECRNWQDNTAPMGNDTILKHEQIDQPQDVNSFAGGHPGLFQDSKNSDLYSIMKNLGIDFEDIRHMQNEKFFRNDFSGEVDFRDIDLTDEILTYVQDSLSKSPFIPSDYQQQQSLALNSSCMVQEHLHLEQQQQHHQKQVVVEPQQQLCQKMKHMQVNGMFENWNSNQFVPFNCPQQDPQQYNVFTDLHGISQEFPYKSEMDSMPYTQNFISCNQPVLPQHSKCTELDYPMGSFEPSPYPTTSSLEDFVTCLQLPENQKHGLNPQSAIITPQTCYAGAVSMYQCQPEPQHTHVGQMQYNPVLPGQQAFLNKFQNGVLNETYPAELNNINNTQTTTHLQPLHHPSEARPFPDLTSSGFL

[4] = Intrinsic clearance in human liver microsomes at 1 uM preincubated for 5 mins followed by NADPH addition measured up to 45 mins by LC-MS/MS analysis; assay type: ADME, Microsome; conditions: read-out: CLH
How it was run: (§3)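 Intrinsic and predicted hepatic clearance derived from liver microsome incubations.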

[5] = Intrinsic clearance in rat liver microsomes at 1 uM preincubated for 5 mins followed by NADPH addition measured up to 45 mins by LC-MS/MS analysis; assay type: ADME, Microsome; conditions: read-out: CLH; how it was run: as §3
[6] = Fraction unbound in human plasma after 4 hrs by equilibrium dialysis method; assay type: ADME, cell-free
[7] = Fraction unbound in rat plasma after 4 hrs by equilibrium dialysis method; assay type: ADME, cell-free
Cytochrome P450 1A2 = target: T3, Cytochrome P450 1A2 (Homo sapiens, UniProt P05177); assay: Inhibition of CYP1A2 in human liver microsomes using phenacetin as substrate preincubated for 15 mins followed by substrate addition and measured after 8 mins by LC-MS/MS analysis; assay type: ADME
T3 sequence (P05177 whole entry): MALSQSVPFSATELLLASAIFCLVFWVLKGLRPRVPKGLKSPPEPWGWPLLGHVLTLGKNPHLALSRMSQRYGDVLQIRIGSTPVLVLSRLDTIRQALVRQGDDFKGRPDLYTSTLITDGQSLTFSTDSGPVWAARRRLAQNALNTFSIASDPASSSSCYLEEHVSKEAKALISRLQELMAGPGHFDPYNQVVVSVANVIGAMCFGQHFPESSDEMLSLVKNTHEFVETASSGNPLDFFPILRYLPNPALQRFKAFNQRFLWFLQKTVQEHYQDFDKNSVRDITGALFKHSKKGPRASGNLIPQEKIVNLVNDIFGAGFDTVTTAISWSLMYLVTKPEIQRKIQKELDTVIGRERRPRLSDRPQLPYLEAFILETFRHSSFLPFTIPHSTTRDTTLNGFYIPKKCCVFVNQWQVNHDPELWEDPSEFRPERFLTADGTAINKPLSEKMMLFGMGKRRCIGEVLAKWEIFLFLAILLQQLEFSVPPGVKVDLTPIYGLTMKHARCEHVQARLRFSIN
How it was run: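 IC50 for CYP1A2 inhibition determined in human liver microsomes using specific probe substrate-metabolite pairs.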

[8] = target: Metabotropic glutamate receptor 4 (Rattus norvegicus, UniProt P31423); assay: (§4) Positive allosteric modulation of rat mGlu4 receptor expressed in HEK cells co-expressing GIRK1/2 assessed as increase in glutamate-induced thallium flux preincubated for 140 secs followed by glutamate addition and measured after 2.5 mins by FluoZin-2-AM dye based fluorescence assay; assay type: cell-based
How it was run: (§5)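 HEK cells co-expressing rat mGlu4 and GIRK1/2 were loaded for 1 h at room temperature with FluoZin-2 AM (330 nM final) in HBSS/20 mM HEPES pH 7.4. Compound was incubated 140 s, then thallium buffer with or without agonist was added. Reading continued for 2.5 min at room temperature. Potency was fitted by four-parameter logistic.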

[9] = target: Metabotropic glutamate receptor 4 (Rattus norvegicus) (UniProt P31423); assay: as §4, with “assay relative to control” for “assay”; assay type: cell-based; how it was run: as §5
[10] = Clearance in rat administered as iv cassette dose; assay type: ADME, organism-based; conditions: in vivo
How it was run: (§6)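 IV cassette in male Sprague-Dawley rats (~300 g, n = 1 per experiment), cannulated in carotid artery and jugular vein and acclimated about one week. Plasma clearance, Vss, t1/2 and MRT were derived.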

[11] = Volume of distribution at steady state in rat administered as iv cassette dose; assay type: ADME, organism-based; conditions: in vivo, read-out: Vdss; how it was run: as §6
[12] = MRT in rat administered as iv cassette dose; assay type: ADME, organism-based; conditions: in vivo; how it was run: as §6
[13] = Half life in rat administered as iv cassette dose; assay type: ADME, organism-based; conditions: in vivo; how it was run: as §6
[14] = Plasma concentration in rat administered as iv cassette dose; assay type: ADME, organism-based; conditions: in vivo
How it was run: (§7)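 Cassette dosing in male Sprague-Dawley rats (~300 g, n = 1 per experiment), with carotid artery and jugular vein catheters. Animals acclimated about one week with food and water ad libitum. Plasma (ng/mL) and brain (ng/g) levels were measured and Kp calculated.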

[15] = Drug uptake in rat brain administered as iv cassette dose; assay type: ADME, organism-based; conditions: in vivo; how it was run: as §7
[16] = Brain to plasma partition coefficient, Kp of the compound in rat administered as iv cassette dose; assay type: ADME, organism-based; how it was run: as §7
Rattus norvegicus = assay: Reversal of haloperidol-induced catalepsy in Sprague-Dawley rat assessed as decrease in latency to remove forepaws from bar at 10 mg/kg, po administered 30 mins prior to test; assay type: functional, organism-based
How it was run: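 Male Sprague-Dawley rats were randomized and given haloperidol 0.75 mg/kg i.p., then 60 min in home cage. Vehicle or compound (10 mg/kg) was given orally 30 min before catalepsy testing, N = 11–12 rats/group. Data analyzed by one-way ANOVA with Dunnett's test versus vehicle + haloperidol.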

T1 sequence (Q14833 whole entry): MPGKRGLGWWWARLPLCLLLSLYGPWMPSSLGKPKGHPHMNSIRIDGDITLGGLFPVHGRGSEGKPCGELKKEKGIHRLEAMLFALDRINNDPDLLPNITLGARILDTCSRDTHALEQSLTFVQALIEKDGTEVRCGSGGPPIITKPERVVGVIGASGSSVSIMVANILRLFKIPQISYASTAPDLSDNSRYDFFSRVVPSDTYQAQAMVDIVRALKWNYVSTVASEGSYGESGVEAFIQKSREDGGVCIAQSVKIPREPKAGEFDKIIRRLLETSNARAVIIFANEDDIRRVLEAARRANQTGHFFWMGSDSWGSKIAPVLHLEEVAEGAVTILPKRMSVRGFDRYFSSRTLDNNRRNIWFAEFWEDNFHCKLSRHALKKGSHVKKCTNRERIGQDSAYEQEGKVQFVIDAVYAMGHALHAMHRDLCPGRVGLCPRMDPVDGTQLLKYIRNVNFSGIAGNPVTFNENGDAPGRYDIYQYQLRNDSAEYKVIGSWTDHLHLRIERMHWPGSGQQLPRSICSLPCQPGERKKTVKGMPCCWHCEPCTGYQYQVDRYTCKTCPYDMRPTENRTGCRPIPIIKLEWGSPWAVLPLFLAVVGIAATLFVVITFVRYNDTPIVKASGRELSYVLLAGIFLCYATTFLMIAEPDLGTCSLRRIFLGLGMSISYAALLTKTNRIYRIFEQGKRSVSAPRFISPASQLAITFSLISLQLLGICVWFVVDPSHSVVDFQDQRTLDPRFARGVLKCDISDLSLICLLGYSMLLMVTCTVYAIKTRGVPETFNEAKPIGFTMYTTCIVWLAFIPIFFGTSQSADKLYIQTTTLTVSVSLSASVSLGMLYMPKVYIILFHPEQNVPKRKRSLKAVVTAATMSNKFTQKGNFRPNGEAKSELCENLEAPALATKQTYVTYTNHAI
Sequence of Metabotropic glutamate receptor 4 (Rattus norvegicus) (P31423 whole entry): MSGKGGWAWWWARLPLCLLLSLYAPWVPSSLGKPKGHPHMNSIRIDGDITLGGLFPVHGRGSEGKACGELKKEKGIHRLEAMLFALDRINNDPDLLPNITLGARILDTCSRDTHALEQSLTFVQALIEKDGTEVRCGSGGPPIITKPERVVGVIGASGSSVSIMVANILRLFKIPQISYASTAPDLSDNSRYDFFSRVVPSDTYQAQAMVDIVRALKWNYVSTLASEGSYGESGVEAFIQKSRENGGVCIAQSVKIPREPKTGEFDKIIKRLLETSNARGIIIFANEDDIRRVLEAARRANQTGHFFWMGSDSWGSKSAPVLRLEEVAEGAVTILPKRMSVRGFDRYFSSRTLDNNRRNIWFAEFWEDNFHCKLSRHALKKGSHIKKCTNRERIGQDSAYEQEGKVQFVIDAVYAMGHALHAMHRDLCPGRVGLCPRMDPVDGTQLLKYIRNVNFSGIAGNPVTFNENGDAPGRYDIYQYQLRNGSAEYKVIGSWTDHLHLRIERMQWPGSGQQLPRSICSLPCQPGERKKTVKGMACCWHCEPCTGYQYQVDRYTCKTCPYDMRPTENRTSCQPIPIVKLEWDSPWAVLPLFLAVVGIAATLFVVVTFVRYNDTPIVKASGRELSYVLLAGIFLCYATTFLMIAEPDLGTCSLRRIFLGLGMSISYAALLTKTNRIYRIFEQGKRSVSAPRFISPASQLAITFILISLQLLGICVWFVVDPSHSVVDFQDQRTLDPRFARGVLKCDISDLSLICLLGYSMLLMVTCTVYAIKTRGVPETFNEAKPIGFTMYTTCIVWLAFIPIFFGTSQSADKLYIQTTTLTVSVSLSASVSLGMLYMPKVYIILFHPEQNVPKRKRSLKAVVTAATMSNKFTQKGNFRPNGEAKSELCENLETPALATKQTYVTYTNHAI
Sequence of Metabotropic glutamate receptor 4 (Rattus norvegicus, UniProt P31423) (P31423 whole entry): as above

Compound: Cc1noc2ccc(Nc3n[nH]c4cc(F)cnc34)cc12
EC50 [1]: 1570 nM | %max [2]: 80.6% | Emax [3]: > 50% | CLint scaled at 1 µM [4]: 24.2 mL/min/kg | CLint scaled at 1 µM [5]: 33.4 mL/min/kg | fraction unbound at 4 h [6]: 0.054 | fraction unbound at 4 h [7]: 0.076 | IC50 (Cytochrome P450 1A2): < 100 nM | EC50 [8]: 123 nM | %max [9]: 111% | clearance [10]: 64.6 mL/min/kg | Vd [11]: 2 L/kg | MRT [12]: 31.6 min | half-life [13]: 54.8 min

Compound: Cc1noc2c(F)cc(Nc3n[nH]c4ncccc34)cc12
EC50 [1]: 122 nM | %max [2]: 74.7% | Emax [3]: > 50% | CLint scaled at 1 µM [4]: 50.2 mL/min/kg | CLint scaled at 1 µM [5]: 110 mL/min/kg | fraction unbound at 4 h [6]: 0.028 | fraction unbound at 4 h [7]: 0.033 | IC50 (Cytochrome P450 1A2): < 100 nM | EC50 [8]: 169 nM | %max [9]: 114% | clearance [10]: 30.5 mL/min/kg | Vd [11]: 1.2 L/kg | MRT [12]: 38 min | half-life [13]: 34.7 min

Compound: Cc1noc2c(F)cc(Nc3n[nH]c4cccnc34)cc12
EC50 [1]: 274 nM | %max [2]: 77.7% | Emax [3]: > 50% | CLint scaled at 1 µM [4]: 31.1 mL/min/kg | CLint scaled at 1 µM [5]: 66.4 mL/min/kg | fraction unbound at 4 h [6]: 0.029 | fraction unbound at 4 h [7]: 0.05 | IC50 (Cytochrome P450 1A2): < 100 nM | EC50 [8]: 53 nM | %max [9]: 114% | clearance [10]: 81.1 mL/min/kg | Vd [11]: 3.1 L/kg | MRT [12]: 38.4 min | half-life [13]: 31.2 min

Compound: Fc1ccc(Nc2n[nH]c3cccnc23)cc1Cl
Activity (Rattus norvegicus): Active

Compound: Cc1noc2ccc(Nc3n[nH]c4ncccc34)cc12
EC50 [1]: 227 nM | %max [2]: 81.9% | Emax [3]: > 50% | CLint scaled at 1 µM [4]: 81.4 mL/min/kg | CLint scaled at 1 µM [5]: 30.1 mL/min/kg | fraction unbound at 4 h [6]: 0.066 | fraction unbound at 4 h [7]: 0.079 | IC50 (Cytochrome P450 1A2): 700 nM | EC50 [8]: 209 nM | %max [9]: 108% | clearance [10]: 38 mL/min/kg | Vd [11]: 2.5 L/kg | MRT [12]: 60.6 min | half-life [13]: 107 min

More lines, now with the values ahead:

EC50 [1]: 137 nM | %max [2]: 85.4% | Emax [3]: > 50% | CLint scaled at 1 µM [4]: 114 mL/min/kg | CLint scaled at 1 µM [5]: 3 mL/min/kg | fraction unbound at 4 h [6]: 0.066 | fraction unbound at 4 h [7]: 0.064 | IC50 (Cytochrome P450 1A2): 200 nM | EC50 [8]: 65 nM | %max [9]: 127% | clearance [10]: 24.3 mL/min/kg | Vd [11]: 0.9 L/kg | MRT [12]: 37.2 min | half-life [13]: 28.6 min
Compound: Cc1noc2ccc(Nc3n[nH]c4nccnc34)cc12

EC50 [1]: 26 nM | %max [2]: 68.1% | CLint scaled at 1 µM [4]: 2.6 mL/min/kg | CLint scaled at 1 µM [5]: 8.3 mL/min/kg | fraction unbound at 4 h [6]: 0.004 | fraction unbound at 4 h [7]: 0.007 | IC50 (Cytochrome P450 1A2): > 30000 nM | EC50 [8]: 82.2 nM | %max [9]: 86.6% | Cp [14]: 690 ng/mL | Drug uptake [15]: 55.6 ng/g | Kp ([16]; brain and plasma, read-out: Kp): 0.08
Compound: O=C(NC1CC(F)(F)C1)c1nsc2cc(Nc3n[nH]c4nccnc34)ccc12

EC50 [1]: 68.1 nM | %max [2]: 76.7% | CLint scaled at 1 µM [4]: 298 mL/min/kg | CLint scaled at 1 µM [5]: 2940 mL/min/kg | fraction unbound at 4 h [6]: 0.006 | fraction unbound at 4 h [7]: < 0.001 | Cp [14]: 511 ng/mL | Drug uptake ([15]; BLD = below limit of detection): Bld | Kp ([16]; brain, BLD = below limit of detection): Bld
Compound: CN(C(=O)c1nsc2cc(Nc3n[nH]c4cccnc34)ccc12)C1CC(F)(F)C1

EC50 [1]: 514 nM | %max [2]: 85.5% | CLint scaled at 1 µM [4]: 42.3 mL/min/kg | CLint scaled at 1 µM [5]: 281 mL/min/kg | fraction unbound at 4 h [6]: 0.013 | fraction unbound at 4 h [7]: 0.008 | IC50 (Cytochrome P450 1A2): 3000 nM | EC50 [8]: 518 nM | %max [9]: 102% | clearance [10]: 23.2 mL/min/kg | half-life [13]: 45.9 min | Cp [14]: 117 ng/mL | Drug uptake [15]: 145 ng/g | Kp ([16]; brain and plasma, read-out: Kp): 1.2
Compound: c1cnc2c(Nc3ccc4c(C5CCCC5)noc4c3)n[nH]c2n1

EC50 [1]: 52.4 nM | %max [2]: 71% | CLint scaled at 1 µM [4]: 54 mL/min/kg | CLint scaled at 1 µM [5]: 393 mL/min/kg | fraction unbound at 4 h [6]: 0.021 | fraction unbound at 4 h [7]: 0.029 | IC50 (Cytochrome P450 1A2): > 30000 nM | EC50 [8]: 139 nM | %max [9]: 103% | Cp [14]: 249 ng/mL | Drug uptake [15]: 35.5 ng/g | Kp ([16]; brain and plasma, read-out: Kp): 0.14
Compound: O=C(c1nsc2cc(Nc3n[nH]c4cccnc34)ccc12)N1CCC(F)(F)CC1
